{"source": "paper PMC4203403", "about": "(Journal of Medicinal Chemistry, 2014)", "key": {"CB1 receptor [1]": {"target": "T1, CB1 receptor (Homo sapiens, UniProt P21554)", "T1 sequence (P21554 whole entry)": "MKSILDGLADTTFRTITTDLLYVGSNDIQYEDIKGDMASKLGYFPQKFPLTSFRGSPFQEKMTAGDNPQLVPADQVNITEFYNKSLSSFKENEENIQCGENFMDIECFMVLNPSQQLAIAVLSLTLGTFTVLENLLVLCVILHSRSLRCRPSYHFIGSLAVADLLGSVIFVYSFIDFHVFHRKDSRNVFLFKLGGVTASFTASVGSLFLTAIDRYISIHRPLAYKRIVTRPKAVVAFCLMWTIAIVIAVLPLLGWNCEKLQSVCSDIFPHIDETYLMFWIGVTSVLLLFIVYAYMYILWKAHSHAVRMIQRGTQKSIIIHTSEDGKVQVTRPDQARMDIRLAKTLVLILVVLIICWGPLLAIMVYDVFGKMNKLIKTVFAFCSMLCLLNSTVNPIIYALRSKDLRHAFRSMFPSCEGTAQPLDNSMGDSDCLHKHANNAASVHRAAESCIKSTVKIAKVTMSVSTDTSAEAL", "assay": "Radioligand binding assay with [3H]CP55,940", "details": "for α: binding cooperativity factor: [3H]CP55,940 as orthosteric ligand, ND = no detectable modulation of [3H]CP55,940 binding using up to 32 μM", "outline": "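CB1 was transiently expressed in HEK293 cells by calcium phosphate transfection, and membranes were harvested 24 h later. […] Nonspecific binding was measured with 1 μM CP55,940. Read-out was GF/C filtration and scintillation counting. Run in duplicate, ≥3 experiments; KB and α fitted by nonlinear regression.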"}, "CB1 receptor [2]": {"target": "T1, CB1 receptor", "assay": "CP55,940-induced [35S]GTPγS binding assay, HEK293 cell membranes expressing CB1", "format": "biochemical", "details": "result in words"}, "CB1 receptor [3]": {"target": "T1, CB1 receptor", "assay": "ERK1/2 phosphorylation immunoblotting in HEK293 cells expressing CB1", "format": "cell-based", "details": "for modulator concentration at which ERK1/2 phosphorylation reached a plateau: in the presence of 0.2 μM CP55,940, 5 min; for effect of β-arrestin 1 knockdown on induced ERK1/2 phosphorylation: siRNA targeting β-arrestin 1; for effect of β-arrestin 1 knockdown on induced ERK1/2 phosphorylation / pertussis toxin (PTX) sensitivity of induced ERK1/2 phosphorylation: result in words; for pertussis toxin (PTX) sensitivity of induced ERK1/2 phosphorylation: PTX pretreatment"}, "CB1 receptor [4]": {"target": "T1, CB1 receptor", "details": "[3H]CP55,940 as orthosteric ligand; given for comparison; cited from earlier work"}}, "note": "Where two headings read alike, the source gives them in different places."}
{"molecule": "CCCc1c(C(=O)NCCc2ccc(N3CCCCC3)cc2)[nH]c2ccc(Cl)cc12", "note": "[Compound 12a, 5-Chloro-N-(4-(piperidin-1-yl)phenethyl)-3-propyl-1H-indole-2-carboxamide]", "values": [{"measurement": "α: binding cooperativity factor", "setting": "CB1 receptor [1]", "result": 26.7}]}
{"molecule": "CCCCc1c(C(=O)NCCc2ccc(N(C)C)cc2)[nH]c2ccc(Cl)cc12", "note": "[Compound 12e, 3-Butyl-5-chloro-N-(4-(dimethylamino)phenethyl)-1H-indole-2-carboxamide]", "values": [{"measurement": "α: binding cooperativity factor", "setting": "CB1 receptor [1]", "result": 12.8}]}
{"molecule": "CCCc1c(C(=O)NCCc2ccc(N(C)C)cc2)[nH]c2ccc(Cl)cc12", "note": "[Compound 12d, 5-Chloro-N-(4-(dimethylamino)phenethyl)-3-propyl-1H-indole-2-carboxamide]", "values": [{"measurement": "effect on CP55,940-induced G-protein coupling activity (GTPγS binding)", "setting": "CB1 receptor [2]", "result": "concentration-dependent inhibition of agonist-induced GTPγS binding"}, {"measurement": "α: binding cooperativity factor", "setting": "CB1 receptor [1]", "result": 24.5}, {"measurement": "modulator concentration at which ERK1/2 phosphorylation reached a plateau", "setting": "CB1 receptor [3]", "result": 5, "unit": "µM"}, {"measurement": "effect of β-arrestin 1 knockdown on induced ERK1/2 phosphorylation", "setting": "CB1 receptor [3]", "result": "substantial inhibition of ERK1/2 phosphorylation"}]}
{"molecule": "CCCCCCC(C)(C)c1ccc([C@@H]2C[C@H](O)CC[C@H]2CCCO)c(O)c1", "note": "[CP55,940, 2-[(1R,2R,5R)-5-hydroxy-2-(3-hydroxypropyl)cyclohexyl]-5-(2-methyloctan-2-yl)phenol, reference compound]", "values": [{"measurement": "pertussis toxin (PTX) sensitivity of induced ERK1/2 phosphorylation", "setting": "CB1 receptor [3]", "result": "substantially attenuated by pertussis toxin (PTX)"}, {"measurement": "effect of β-arrestin 1 knockdown on induced ERK1/2 phosphorylation", "setting": "CB1 receptor [3]", "result": "not by β-arrestin knockdown"}]}
{"molecule": "CCc1c(C(=O)NCCc2ccc(N3CCCCC3)cc2)[nH]c2ccc(Cl)cc12", "note": "[Compound 1, 5-Chloro-3-ethyl-N-(4-(piperidin-1-yl)phenethyl)-1H-indole-2-carboxamide]", "values": [{"measurement": "α: binding cooperativity factor", "setting": "CB1 receptor [4]", "result": 6.9}]}
{"molecule": "CCCCCCc1c(C(=O)NCCc2ccc(N(C)C)cc2)[nH]c2ccc(Cl)cc12", "note": "[Compound 12f, 5-Chloro-N-(4-(dimethylamino)phenethyl)-3-hexyl-1H-indole-2-carboxamide]", "values": [{"measurement": "effect on CP55,940-induced G-protein coupling activity (GTPγS binding)", "setting": "CB1 receptor [2]", "result": "concentration-dependent inhibition of agonist-induced GTPγS binding"}, {"measurement": "α: binding cooperativity factor", "setting": "CB1 receptor [1]", "result": 5.1}, {"measurement": "pertussis toxin (PTX) sensitivity of induced ERK1/2 phosphorylation", "setting": "CB1 receptor [3]", "result": "PTX insensitive"}, {"measurement": "modulator concentration at which ERK1/2 phosphorylation reached a plateau", "setting": "CB1 receptor [3]", "result": 5, "unit": "µM"}, {"measurement": "effect of β-arrestin 1 knockdown on induced ERK1/2 phosphorylation", "setting": "CB1 receptor [3]", "result": "substantial inhibition of ERK1/2 phosphorylation"}]}
{"molecule": "CCCCCc1c(C(=O)NCCc2ccc(N(C)C)cc2)[nH]c2ccc(Cl)cc12", "note": "[Compound 5, 5-chloro-N-(4-(dimethylamino)phenethyl)-3-pentyl-1H-indole-2-carboxamide]", "values": [{"measurement": "α: binding cooperativity factor", "setting": "CB1 receptor [4]", "result": 16.5}]}
{"molecule": "CCc1c(C(=O)NCCc2ccc(N(C)C)cc2)[nH]c2ccc(OC)cc12", "note": "[Compound 21d, N-(4-(Dimethylamino)phenethyl)-3-ethyl-5-methoxy-1H-indole-2-carboxamide]", "values": [{"measurement": "α: binding cooperativity factor", "setting": "CB1 receptor [1]", "result": 11.9}]}
{"molecule": "CCc1c(C(=O)NCCc2ccc(N(C)C)cc2)[nH]c2cc(Cl)ccc12", "note": "[Compound 21a, N-(4-(Dimethylamino)phenethyl)-3-ethyl-6-chloro-1H-indole-2-carboxamide]", "values": [{"measurement": "α: binding cooperativity factor", "setting": "CB1 receptor [1]", "result": 16.0}]}
{"molecule": "CCc1c(C(=O)NCCc2ccc(N(C)C)cc2)[nH]c2ccc(Cl)cc12", "note": "[Compound 4, 5-chloro-N-(4-(dimethylamino)phenethyl)-3-ethyl-1H-indole-2-carboxamide]", "values": [{"measurement": "α: binding cooperativity factor", "setting": "CB1 receptor [4]", "result": 19.7}]}
{"molecule": "CCCCCc1c(C(=O)NCCc2ccc(N3CCCCC3)cc2)[nH]c2ccc(Cl)cc12", "note": "[Compound 2, 5-chloro-3-pentyl-N-(4-(piperidin-1-yl)phenethyl)-1H-indole-2-carboxamide, reference compound]", "values": [{"measurement": "α: binding cooperativity factor", "setting": "CB1 receptor [4]", "result": 17.6}, {"measurement": "modulator concentration at which ERK1/2 phosphorylation reached a plateau", "setting": "CB1 receptor [3]", "result": 10, "unit": "µM"}, {"measurement": "effect of β-arrestin 1 knockdown on induced ERK1/2 phosphorylation", "setting": "CB1 receptor [3]", "result": "substantial inhibition of ERK1/2 phosphorylation"}]}
{"molecule": "CCc1c(C(=O)NCCc2ccc(N(C)C)cc2)[nH]c2cc(OC)ccc12", "note": "[Compound 21c, N-(4-(Dimethylamino)phenethyl)-3-ethyl-6-methoxy-1H-indole-2-carboxamide]", "values": [{"measurement": "α: binding cooperativity factor", "setting": "CB1 receptor [1]", "result": 6.2}]}
{"molecule": "CCc1c(C(=O)NCCCc2ccc(N(C)C)cc2)[nH]c2ccc(Cl)cc12", "note": "[Compound 26, 5-Chloro-N-(3-(4-(dimethylamino)phenyl)propyl)-3-ethyl-1H-indole-2-carboxamide]", "values": [{"measurement": "allosteric modulation of orthosteric agonist CP55,940 binding", "setting": "CB1 receptor [1]; result in words", "result": "loss of allosteric modulation"}]}
{"molecule": "CCc1c(C(=O)NCCc2ccc(N(C)C)cc2)[nH]c2cc(F)ccc12", "note": "[Compound 21b, N-(4-(Dimethylamino)phenethyl)-3-ethyl-6-fluoro-1H-indole-2-carboxamide]", "values": [{"measurement": "α: binding cooperativity factor", "setting": "CB1 receptor [1]", "result": 22.9}]}
